Measured values published in ChEMBL document CHEMBL1140867, “Photodynamic molecular beacon triggered by fibroblast activation protein on cancer-associated fibroblasts for diagnosis and treatment of epithelial cancers” (J Med Chem, 2009).
Peptide text beside a SMILES is read from it. * marks the point of attachment. Pyropheophorbide(a) = C=Cc1c(C)c2cc3nc(c4c5[nH]c(cc6nc(cc1[nH]2)C(C)=C6CC)c(C)c5C(=O)C4)[C@@H](CCC(=O)*)[C@@H]3C

Assays:
[1] = tested on: HEK293; test: Photocytotoxicity against mouse FAP expressing HEK293 cells assessed as reduction of cell viability at 4 uM in presence of 2 J cm'-2 radiation by MTT assay; format: functional, Homo sapiens
In short: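 HEK-mFAP and HEK-Vector cells, 2.5×10^4 per well, grown 2 days, then incubated 24 h with compound diluted in FBS-free DMEM (DMSO/Tween 80 formulation) at 8 or 4 µM. Cells rinsed and refed, then irradiated with a 670 nm laser at 130 mW cm⁻², 16 s (2 J cm⁻²) or kept dark. Incubated overnight; MTT 2 h, SDS/HCl solubilization, absorbance read at 570 nm.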

[2] = substrate: C=Cc1c(C)c2cc3nc(c4c5[nH]c(cc6nc(cc1[nH]2)C(C)=C6CC)c(C)c5C(=O)C4)[C@@H](CCC(=O)N[C@H](C(=O)N[C@@H](CO)C(=O)NCC(=O)N1CCC[C@H]1C(=O)N[C@@H](CC(N)=O)C(=O)N[C@@H](CCC(N)=O)C(=O)N[C@@H](CCC(=O)O)C(=O)N[C@@H](CCC(N)=O)C(=O)N[C@@H](CCCCNOC(=O)CCCN(C)c1ccc(/N=N/c2cccc4nc5ccc(N(CC)CC)cc5[n+](-c5ccccc5)c24)cc1)C(N)=O)[C@@H](C)O)[C@@H]3C; test: Activity of mouse FAP assessed as enzyme mediated drug cleavage by measuring increase in fluorescence intensity
In short: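 Purified murine FAP (2 µg) with substrate at 0.1–6 µM in 1 mL 0.12 M NaCl/0.12 M TRIS pH 7.37 (substrate first dissolved in DMSO/Tween 80), 37 °C. Fluorescence followed continuously at ex 650/em 675 nm; excess mFAP (10 µg) added after 1 h. Initial rates (10% depletion), triplicate; Vmax, Km, kcat and kcat/Km from nonlinear Michaelis–Menten fit.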

Molecule	Activity [1] [%]	Km [2] [µM]	Vmax [2] [pmol/min]	kcat [2] [s⁻¹]
C=Cc1c(C)c2cc3nc(c4c5[nH]c(cc6nc(cc1[nH]2)C(C)=C6CC)c(C)c5C(=O)C4)[C@@H](CCC(=O)N[C@H](C(=O)N[C@@H](CO)C(=O)NCC(=O)N1CCC[C@H]1C(=O)N[C@@H](CC(N)=O)C(=O)N[C@@H](CCC(N)=O)C(=O)N[C@@H](CCC(=O)O)C(=O)N[C@@H](CCC(N)=O)C(=O)N[C@@H](CCCCN)C(N)=O)[C@@H](C)O)[C@@H]3C ({Pyropheophorbide(a)}-TSGPNQEQK-NH2)	40			
Prolyl endopeptidase FAP (Mus musculus), P97321 (protein) MKTWLKTVFGVTTLAALALVVICIVLRPSRVYKPEGNTKRALTLKDILNGTFSYKTYFPNWISEQEYLHQSEDDNIVFYNIETRESYIILSNSTMKSVNATDYGLSPDRQFVYLESDYSKLWRYSYTATYYIYDLQNGEFVRGYELPRPIQYLCWSPVGSKLAYVYQNNIYLKQRPGDPPFQITYTGRENRIFNGIPDWVYEEEMLATKYALWWSPDGKFLAYVEFNDSDIPIIAYSYYGDGQYPRTINIPYPKAGAKNPVVRVFIVDTTYPHHVGPMEVPVPEMIASSDYYFSWLTWVSSERVCLQWLKRVQNVSVLSICDFREDWHAWECPKNQEHVEESRTGWAGGFFVSTPAFSQDATSYYKIFSDKDGYKHIHYIKDTVENAIQITSGKWEAIYIFRVTQDSLFYSSNEFEGYPGRRNIYRISIGNSPPSKKCVTCHLRKERCQYYTASFSYKAKYYALVCYGPGLPISTLHDGRTDQEIQVLEENKELENSLRNIQLPKVEIKKLKDGGLTFWYKMILPPQFDRSKKYPLLIQVYGGPCSQSVKSVFAVNWITYLASKEGIVIALVDGRGTAFQGDKFLHAVYRKLGVYEVEDQLTAVRKFIEMGFIDEERIAIWGWSYGGYVSSLALASGTGLFKCGIAVAPVSSWEYYASIYSERFMGLPTKDDNLEHYKNSTVMARAEYFRNVDYLLIHGTADDNVHFQNSAQIAKALVNAQVDFQAMWYSDQNHGISSGRSQNHLYTHMTHFLKQCFSLSD		1.02	36	0.0292
